Experimental data from different studies.
Protocols differ between the studies behind these lines.
Target: Leukocyte tyrosine kinase receptor (LTK, Homo sapiens, UniProt P29376)

Structure (SMILES)	effect on	method	concentration	remaining binding [%]
O=C(NCCCN1CCOCC1)c1ccc(Nc2ncc(Cl)c(-c3ccc(Cl)s3)n2)cc1	binding	competition with immobilised ligand	1 µM	100
c1cnn2ncc(-c3ccnc(N4CCC45COC5)n3)c2c1	binding	–	1 µM	98
O=C1CCc2cc(Nc3cc(OC4CCOCC4)c([N+](=O)[O-])cc3Cl)ccc2N1	cell-free assay	competition with immobilised ligand	1 µM	100
Cc1cc(-c2cc(C(F)(F)F)ccc2O[C@H]2C[C@@]2(CNS(=O)(=O)c2ccc([N+](=O)[O-])cc2)c2ccc(F)cc2F)[nH]n1	cell-free assay	competition with immobilised ligand	0.3 µM	6.9
CN(c1nccc(-c2cnn3ncccc23)n1)C1CC1	binding	–	1 µM	100
O=C(NCCCN1CCOCC1)c1ccc(Nc2nccc(-c3cc4ccccc4s3)n2)cc1	binding	competition with immobilised ligand	1 µM	100
Cc1cnn2ncc(-c3ccnc(N(C)C)n3)c2c1	binding	–	1 µM	98
COc1cnc(Nc2cccc(S(N)(=O)=O)c2)nc1N1CCN(c2ccccc2)C(=O)C1	binding	competition with immobilised ligand	1 µM	91
O=C(Nc1c[nH]nc1C(=O)NC1CCNCC1)c1cc(F)cc(F)c1	binding	competition with immobilised ligand	1 µM	74
O=C(NS(=O)(=O)c1ccc(NCC2CCOCC2)c([N+](=O)[O-])c1)c1ccc(N2CCN(Cc3ccc(C(F)(F)F)cc3-c3ccc(Cl)cc3)CC2)cc1Oc1cnc2[nH]ccc2c1	cell-free assay	competition with immobilised ligand	1 µM	100
COc1cnc(Nc2cccc(S(N)(=O)=O)c2)nc1N1CCN(c2ccccc2)CC1	binding	competition with immobilised ligand	1 µM	100
O=C(c1ccc(Nc2ncc(Cl)c(-c3cc4ccccc4s3)n2)cc1)N1CCC(N2CCCC2)CC1	binding	competition with immobilised ligand	1 µM	100
CC(C)CC(=O)N1CCc2nc(-c3ccc(Br)cc3)nc(N(C)Cc3ccccc3)c2C1	cell-free assay	competition with immobilised ligand	0.1 µM	91
N[C@H]1CCN(c2nccc(-c3cnn4ncccc34)n2)C1	binding	–	1 µM	100
CS(=O)(=O)N1CCCC(NC(=O)[C@H](CCC2CCCCC2)NC(=O)c2ccc(CNc3ncnc4c3nnn4-c3ccccc3)cc2)C1 (stereo partly shown)	cell-free assay	competition with immobilised ligand	0.1 µM	100
FC(F)(F)Oc1cccc(-c2cnc3ccc(-c4ccncc4)nn23)c1	cell-free assay	competition with immobilised ligand	5 µM	100
Cc1nc(Cc2cccc(C(F)(F)F)c2)sc1-c1ccc(C(N)=O)nc1	cell-free assay	competition with immobilised ligand	1 µM	100
C[C@@H]1CCN(c2nccc(-c3cnn4ncccc34)n2)C1	binding	–	1 µM	93
COc1ccc2c(c1)O[C@H](c1ccc(OC)c(OC)c1)C[C@@H]2NC(=O)C1(c2ccc3c(c2)OC(F)(F)O3)CC1	cell-free assay	competition with immobilised ligand	1 µM	100
C=CC(=O)N1CCC(C(=O)NCC(=O)N2CCN(c3nc(-c4cnc(N)nc4C(F)F)nc(N4CCOCC4)n3)CC2)CC1	binding	competition with immobilised ligand	1 µM	100
CC1CCCN1c1nccc(-c2cnn3ncccc23)n1 (stereo not shown)	binding	–	1 µM	100
C[C@@H]1CN(c2cc(-c3n[nH]c4ccc(OC5(C)CC5)cc34)ncn2)C[C@H](C)O1	cell-free assay	competition with immobilised ligand	0.1 µM	84
